# Test results reported in PubChem BioAssay.
# Calls of active or inactive are those of the source.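 The calls were made as follows: active = duplicate-averaged activation above buffer control mean plus 5 SD of those controls; inactive = the rest.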
# Experiment: thallium flux activation in parental CHO cells, counter-screen for KCNQ1 potentiator project (AID 493006)
# Conditions: parental CHO-K1 cells, FluxOR thallium flux, at 10 µM; hits give high values
# How it was run: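 Assay system: Untransfected host CHO-K1 cells with FluxOR thallium dye | Probe or stimulus: Potassium/thallium depolarization pulse | Schedule: Overnight 37 °C plating, 90 min RT dye, 20 min compound | Detection: Kinetic thallium-flux fluorescence | Read-out: Max-minus-min fluorescence over baseline, percent of buffer-to-R-L3 span | Benchmarks: Low control buffer, high control R-L3 activator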
Structure (SMILES),outcome,activation
CC1(N2CCCCC2)CC2(O)C(=[N+]1[O-])CCC/C2=N\O (stereo not drawn),inactive,
Cc1cccc(OCC(=O)O/N=C(\N)c2ccc(Cl)cc2)c1,inactive,
O=C(Nc1nnc(-c2ccc3c(c2)CCCC3)o1)c1c(F)cccc1F,,148% (active)
CCn1ncc(Cl)c1C(=O)NC(=S)Nc1ccccc1Br,,272% (active)
CCN1c2ccccc2-c2nc3ccccc3n2C1c1cccnc1 (stereo not drawn),inactive,
COc1ccc(-n2c(NCCN(C)C)nc3sc4c(c3c2=O)CCCCC4)cc1,inactive,
COC(=O)c1cccc(NC(=O)CSc2nncn2-c2ccccn2)c1,inactive,
COc1ccc(NC(=S)NC(=O)c2csnn2)cc1,,213% (active)
O=C1CN(c2nc(-c3cccs3)nc3sc4c(c23)CCCC4)CCN1,,259% (active)
O=C(NC(=S)NCCC1=CCCCC1)c1ccco1,,324% (active)
CCC(Cc1ccccc1)n1c(=S)[nH]c2ccccc2c1=O (stereo not drawn),inactive,
C/C(=N\NC(=O)C1COc2ccccc2O1)c1ccc(N2CCOCC2)cc1 (stereo not drawn),inactive,
O=C(NNC(=O)c1ccc2ccccc2c1O)c1cccs1,inactive,
COc1cccc2sc(N(CCCN(C)C)C(=O)CCS(=O)(=O)c3ccccc3)nc12,inactive,
CC(C)NC(=O)/C(=C/c1cn(-c2ccccc2)nc1-c1cccc([N+](=O)[O-])c1)NC(=O)c1ccccc1,inactive,
CCCNC(=O)C(=O)N/N=C/c1cccs1,inactive,
Cc1ccc(NC(=O)C(=O)NNC(=O)c2ccccc2C)cc1Cl,,304% (active)
CCOC(=O)C1=NN(C(=O)c2ccccc2)C(O)(c2ccc(C)cc2)C1 (stereo not drawn),,141% (active)
